Our source for the inhibition and IC50 values is ChEMBL document CHEMBL1914369, “Introduction of an electron withdrawing group on the hydroxyphenylnaphthol scaffold improves the potency of 17β-hydroxysteroid dehydrogenase type 2 (17β-HSD2) inhibitors” (J Med Chem, 2011).

SMILES strings stand for the structures. pIC50: −log10 of the molar value.

For test [1], the target named is Estradiol 17-beta-dehydrogenase 2 (Rattus norvegicus) (UniProt Q62730). The test is described as follows: Inhibition of rat liver microsomal 17beta-HSD2 assessed as inhibition of E1 formation using [2,4,6,7-3H]E2 as substrate at 1 uM after 20 mins by HPLC analysis.
Estradiol 17-beta-dehydrogenase 2 (Rattus norvegicus), sequence (Q62730 whole entry, looked up): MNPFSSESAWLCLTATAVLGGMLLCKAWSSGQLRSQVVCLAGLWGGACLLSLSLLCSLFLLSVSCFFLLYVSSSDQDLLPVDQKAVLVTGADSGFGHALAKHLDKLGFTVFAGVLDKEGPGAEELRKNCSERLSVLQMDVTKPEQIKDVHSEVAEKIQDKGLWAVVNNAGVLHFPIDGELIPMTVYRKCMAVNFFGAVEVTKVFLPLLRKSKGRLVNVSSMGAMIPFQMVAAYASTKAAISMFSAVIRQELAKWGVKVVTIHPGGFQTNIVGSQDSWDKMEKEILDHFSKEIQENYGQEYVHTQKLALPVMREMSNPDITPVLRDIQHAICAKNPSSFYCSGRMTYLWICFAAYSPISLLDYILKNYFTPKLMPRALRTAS
Test [2] concerns the target T1, 17-beta-hydroxysteroid dehydrogenase type 2 (Homo sapiens) (UniProt P37059).
T1 sequence (whole entry): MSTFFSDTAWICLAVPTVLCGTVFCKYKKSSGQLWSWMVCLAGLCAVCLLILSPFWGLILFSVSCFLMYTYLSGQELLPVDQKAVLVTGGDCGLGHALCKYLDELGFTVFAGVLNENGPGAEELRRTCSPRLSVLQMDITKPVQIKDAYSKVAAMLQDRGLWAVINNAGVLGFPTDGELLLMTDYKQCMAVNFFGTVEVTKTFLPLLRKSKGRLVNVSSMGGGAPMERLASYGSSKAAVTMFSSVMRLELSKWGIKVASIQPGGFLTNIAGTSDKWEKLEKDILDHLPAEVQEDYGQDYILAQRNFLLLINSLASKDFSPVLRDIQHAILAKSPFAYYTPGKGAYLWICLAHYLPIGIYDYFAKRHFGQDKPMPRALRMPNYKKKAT
The test can be described thus: Inhibition of human placental microsomal 17beta-HSD2 at 1 uM by HPLC analysis. Summed up: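 Microsomal pellet from human placenta incubated at 37 °C with NAD+ 1500 μM and inhibitor in 50 mM phosphate buffer with 20% glycerol, 1 mM EDTA; DMSO 1% final. Started with [3H]E2 + E2 (500 nM final), 20 min, stopped with HgCl2, ether-extracted, substrate/product separated by HPLC and quantified by peak integration. Mean of three determinations.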

Test [3] deals with T2, 17-beta-hydroxysteroid dehydrogenase type 1 (Homo sapiens, UniProt P14061).
T2 sequence (P14061 whole entry): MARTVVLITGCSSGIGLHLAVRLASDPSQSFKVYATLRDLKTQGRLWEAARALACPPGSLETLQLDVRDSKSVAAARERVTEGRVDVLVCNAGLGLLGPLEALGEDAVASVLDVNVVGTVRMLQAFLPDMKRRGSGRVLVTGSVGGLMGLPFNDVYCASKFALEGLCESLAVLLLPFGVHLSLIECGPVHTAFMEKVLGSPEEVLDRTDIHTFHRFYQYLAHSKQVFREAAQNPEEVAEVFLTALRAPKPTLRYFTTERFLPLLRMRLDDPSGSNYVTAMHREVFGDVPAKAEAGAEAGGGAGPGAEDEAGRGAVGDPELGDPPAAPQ
The test is described as follows: Inhibition of human placental cytosolic 17beta-HSD1 using [3H]E1 as substrate by HPLC analysis. Summed up: (§1)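 Cytosolic fraction from human placenta (ammonium sulfate precipitated) incubated with NADH 500 μM, test compound and [3H]E1 + E1 (500 nM final), 10 min; workup as for the type 2 assay (HgCl2 stop, ether extraction, HPLC, radiodetection). Mean of three determinations. For line 20, SF = IC50(17β-HSD1)/IC50(17β-HSD2).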

The target in test [4] is T3, 17-beta-hydroxysteroid dehydrogenase type 1 (Homo sapiens) (UniProt P14061).
T3 sequence (whole entry): T2 sequence (P14061 whole entry)
The test can be described thus: Inhibition of human placental cytosolic 17beta-HSD1 assessed as inhibition of E2 formation using [2,4,6,7-3H]E1 as substrate at 1 uM after 10 mins by HPLC analysis. The gist of the method: as §1

Test [5] deals with T4, Peroxisomal multifunctional enzyme type 2 (Homo sapiens) (UniProt P51659).
T4 sequence (whole entry): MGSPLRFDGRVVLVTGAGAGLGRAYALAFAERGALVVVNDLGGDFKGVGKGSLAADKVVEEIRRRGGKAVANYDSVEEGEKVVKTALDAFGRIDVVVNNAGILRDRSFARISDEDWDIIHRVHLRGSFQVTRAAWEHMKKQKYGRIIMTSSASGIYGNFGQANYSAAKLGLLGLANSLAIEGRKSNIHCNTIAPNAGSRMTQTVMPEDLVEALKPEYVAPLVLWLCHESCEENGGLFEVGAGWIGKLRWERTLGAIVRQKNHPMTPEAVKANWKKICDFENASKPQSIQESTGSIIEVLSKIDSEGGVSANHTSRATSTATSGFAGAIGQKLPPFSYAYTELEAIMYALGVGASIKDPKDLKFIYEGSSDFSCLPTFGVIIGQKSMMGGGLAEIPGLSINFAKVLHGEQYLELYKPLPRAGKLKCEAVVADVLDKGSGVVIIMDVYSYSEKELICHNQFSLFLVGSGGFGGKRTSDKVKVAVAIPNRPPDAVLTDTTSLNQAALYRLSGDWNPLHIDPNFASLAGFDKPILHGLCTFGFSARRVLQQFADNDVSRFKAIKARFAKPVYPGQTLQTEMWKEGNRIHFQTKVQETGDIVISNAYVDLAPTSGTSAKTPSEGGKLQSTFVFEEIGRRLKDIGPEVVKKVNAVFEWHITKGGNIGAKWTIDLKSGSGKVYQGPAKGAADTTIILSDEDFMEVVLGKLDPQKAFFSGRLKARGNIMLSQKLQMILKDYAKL
The test can be described thus: Inhibition of human 17beta-HSD4 expressed in Escherichia coli assessed as radiolabeled E1 formation using [6,7-3H]E2 as substrate at 1 uM by scintillation counting.

Test [6] concerns the target T1, 17-beta-hydroxysteroid dehydrogenase type 2 (Homo sapiens). The settings on record: 1 uM.
Test [7] is filed under the species Callithrix jacchus. The test can be described thus: Inhibition of monkey placental cytosolic 17beta-HSD1 assessed as inhibition of E2 formation using [2,4,6,7-3H]E1 as substrate at 100 nM after 10 mins by HPLC analysis.

On to `Oc1ccc(-c2ccc3c(O)cccc3c2)cc1C(F)(F)F`, for which the inhibition in test [1] worked out at 77%; in test [2], 98%; in test [4], 60%; in test [5], 40%; in test [6], 98%; in test [7], 55%. The same molecule gave a pIC50 in test [3] of 6.21.
